According to ChEMBL document CHEMBL1777764, “Synthesis and evaluation of 1-(1H-indol-3-yl)ethanamine derivatives as new antibacterial agents” (Bioorg Med Chem, 2011):
Converted amounts (≈) assume the structure as drawn.

What was measured:
[1] = test system: Staphylococcus aureus; assay: Antibacterial activity against Staphylococcus aureus ATCC 6538 after 18 hrs by broth microdilution method; type: functional; settings: ATCC 6538, 18 h
Procedure, shortened: (§1)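 MIC by broth microdilution per ISO 20776-1:2006 and CLSI M07-A8. Inoculum 10^6 cfu/ml in Mueller-Hinton broth with compound serially diluted, final concentrations 2 to 128 ug/ml, duplicate rows, no-drug growth control. Incubation 18 h at 37 °C. MIC taken as lowest concentration giving complete inhibition of visible growth. Each compound tested at least twice.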

[2] = test system: Staphylococcus aureus; assay: Antibacterial activity against Staphylococcus aureus ATCC 25923 after 18 hrs by broth microdilution method; type: functional; settings: ATCC 25923, 18 h; procedure, shortened: as §1
[3] = test system: MRC5; assay: Cytotoxicity against human MRC5 cells at 10 uM; type: cell-based; settings: mrc5, 10 µM
[4] = test system: Staphylococcus epidermidis; assay: Antibacterial activity against Staphylococcus epidermidis ATCC 12228 after 18 hrs by broth microdilution method; type: functional; settings: ATCC 12228, 18 h; procedure, shortened: as §1
[5] = test system: Staphylococcus aureus; assay: Antibacterial activity against Staphylococcus aureus ATCC 9144 after 18 hrs by broth microdilution method; type: functional; settings: ATCC 9144, 18 h; procedure, shortened: as §1
[6] = test system: HCT-116; assay: Cytotoxicity against human HCT116 cells at 1 uM; type: cell-based; settings: hct-116, 1 µM
[7] = test system: Staphylococcus aureus; assay: Antibacterial activity against Staphylococcus aureus CIP 65.6 after 18 hrs by broth microdilution method; type: functional; settings: CIP 65.6, 18 h; procedure, shortened: as §1
[8] = test system: Staphylococcus epidermidis; assay: Antibacterial activity against Staphylococcus epidermidis CIP 103627 after 18 hrs by broth microdilution method; type: functional; settings: CIP 103627, 18 h; procedure, shortened: as §1
[9] = test system: Staphylococcus aureus; assay: Antibacterial activity against Staphylococcus aureus CIP 103428 after 18 hrs by broth microdilution method; type: functional; settings: CIP 103428, 18 h; procedure, shortened: as §1
[10] = test system: HCT-116; assay: Cytotoxicity against human HCT116 cells at 10 uM; type: cell-based; settings: hct-116, 10 µM
[11] = test system: KB; assay: Cytotoxicity against human KB cells at 10 uM; type: cell-based
[12] = test system: Staphylococcus aureus; assay: Antibacterial activity against Staphylococcus aureus ATCC 29213 after 18 hrs by broth microdilution method; type: functional; settings: ATCC 29213, 18 h; procedure, shortened: as §1
[13] = test system: KB; assay: Cytotoxicity against human KB cells at 1 uM; type: cell-based
[14] = test system: MRC5; assay: Cytotoxicity against human MRC5 cells at 1 uM; type: cell-based; settings: mrc5, 1 µM
[15] = test system: Staphylococcus epidermidis; assay: Antibacterial activity against Staphylococcus epidermidis CIP 81.55 after 18 hrs by broth microdilution method; type: functional; settings: CIP 81.55, 18 h; procedure, shortened: as §1
[16] = test system: Streptococcus pneumoniae; assay: Antibacterial activity against Streptococcus pneumoniae ATCC 49619 after 18 hrs by broth microdilution method; type: functional; settings: ATCC 49619, 18 h
Procedure, shortened: (§2)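 MIC by broth microdilution per ISO 20776-1:2006 and CLSI M07-A8. Inoculum 10^6 cfu/ml in Mueller-Hinton broth […]. Compound serially diluted, final 2 to 128 ug/ml, duplicate rows, no-drug growth control. Read after 18 h at 37 °C as lowest concentration fully inhibiting visible growth. At least two experiments.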

[17] = test system: Staphylococcus aureus; assay: Antibacterial activity against vancomycin intermediate Staphylococcus aureus […] after 18 hrs by broth microdilution method; type: functional
Procedure, shortened: (§3)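 Broth microdilution following ISO 20776-1:2006 and CLSI M07-A8, in Mueller-Hinton broth. Inoculum was 10^6 cfu/ml, with compound serial dilutions spanning 2 to 128 ug/ml and a compound-free growth control well. Plates were incubated 18 h at 37 °C. MIC was the lowest concentration giving complete inhibition of visible growth. Each compound was tested at least twice.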

[18] = test system: Staphylococcus aureus; assay: Antibacterial activity against methicillin-resistant Staphylococcus aureus ATCC 33592 after 18 hrs by broth microdilution method; type: functional; settings: ATCC 33592, 18 h; procedure, shortened: as §3
[19] = test system: Staphylococcus aureus; assay: Antibacterial activity against methicillin-resistant Staphylococcus aureus CIP 65.25 after 18 hrs by broth microdilution method; type: functional; settings: CIP 65.25, 18 h; procedure, shortened: as §3
[20] = test system: Streptococcus pneumoniae; assay: Antibacterial activity against Streptococcus pneumoniae ATCC 6303 after 18 hrs by broth microdilution method; type: functional; settings: ATCC 6303, 18 h; procedure, shortened: as §2

SMILES	MIC [1]	MIC [2]	Activity [3]	MIC [4]	MIC [5]	Activity [6]	MIC [7]	MIC [8]	MIC [9]	Activity [10]	Activity [11]	MIC [12]	Activity [13]	Activity [14]	MIC [15]	MIC [16]	MIC [17]	MIC [18]	MIC [19]	MIC [20]
CC(C)CC(NO)c1c[nH]c2ccc(F)cc12 (stereo not given)	32 µg/mL (≈ 135 µM)	32 µg/mL (≈ 135 µM)	Non-toxic	32 µg/mL (≈ 135 µM)	32 µg/mL (≈ 135 µM)	Non-toxic	32 µg/mL (≈ 135 µM)	32 µg/mL (≈ 135 µM)	32 µg/mL (≈ 135 µM)	Non-toxic	Non-toxic	32 µg/mL (≈ 135 µM)	Non-toxic	Non-toxic	32 µg/mL (≈ 135 µM)					
CC(C)(C)OC(=O)NCC(c1c[nH]c2cc(Br)ccc12)N(O)Cc1ccccc1 (stereo not given)	8 µg/mL (≈ 17.4 µM)	8 µg/mL (≈ 17.4 µM)	Non-toxic	16 µg/mL (≈ 34.8 µM)	8 µg/mL (≈ 17.4 µM)	Non-toxic	8 µg/mL (≈ 17.4 µM)	16 µg/mL (≈ 34.8 µM)	8 µg/mL (≈ 17.4 µM)	Non-toxic	Non-toxic	8 µg/mL (≈ 17.4 µM)	Non-toxic	Non-toxic	16 µg/mL (≈ 34.8 µM)	> 128 µg/mL	16 µg/mL (≈ 34.8 µM)	16 µg/mL (≈ 34.8 µM)	16 µg/mL (≈ 34.8 µM)	> 128 µg/mL
CC(C)(C)OC(=O)NCC(c1c[nH]c2ccc(Br)cc12)N(O)Cc1ccccc1 (stereo not given)	8 µg/mL (≈ 17.4 µM)	8 µg/mL (≈ 17.4 µM)	Non-toxic	16 µg/mL (≈ 34.8 µM)	8 µg/mL (≈ 17.4 µM)	Non-toxic	8 µg/mL (≈ 17.4 µM)	16 µg/mL (≈ 34.8 µM)	8 µg/mL (≈ 17.4 µM)	Non-toxic	Non-toxic	8 µg/mL (≈ 17.4 µM)	Non-toxic	Non-toxic	16 µg/mL (≈ 34.8 µM)	128 µg/mL (≈ 278 µM)	8 µg/mL (≈ 17.4 µM)	16 µg/mL (≈ 34.8 µM)	16 µg/mL (≈ 34.8 µM)	128 µg/mL (≈ 278 µM)
CC(C)CC(NO)c1c[nH]c2ccc(I)cc12 (stereo not given)	32 µg/mL (≈ 93 µM)	32 µg/mL (≈ 93 µM)	Non-toxic	16 µg/mL (≈ 46.5 µM)	32 µg/mL (≈ 93 µM)	Non-toxic	32 µg/mL (≈ 93 µM)	16 µg/mL (≈ 46.5 µM)	32 µg/mL (≈ 93 µM)	Non-toxic	Non-toxic	32 µg/mL (≈ 93 µM)	Non-toxic	Non-toxic	16 µg/mL (≈ 46.5 µM)					
CC(NO)c1c[nH]c2ccc(Cl)cc12 (stereo not given)	32 µg/mL (≈ 152 µM)	32 µg/mL (≈ 152 µM)	Non-toxic	16 µg/mL (≈ 76 µM)	32 µg/mL (≈ 152 µM)	Non-toxic	32 µg/mL (≈ 152 µM)	16 µg/mL (≈ 76 µM)	32 µg/mL (≈ 152 µM)	Non-toxic	Non-toxic	32 µg/mL (≈ 152 µM)	Non-toxic	Non-toxic	16 µg/mL (≈ 76 µM)					
CC(C)CC(NO)c1c[nH]c2ccc(Cl)cc12 (stereo not given)	16 µg/mL (≈ 63.3 µM)	16 µg/mL (≈ 63.3 µM)	Non-toxic	32 µg/mL (≈ 127 µM)	16 µg/mL (≈ 63.3 µM)	Non-toxic	16 µg/mL (≈ 63.3 µM)	32 µg/mL (≈ 127 µM)	16 µg/mL (≈ 63.3 µM)	Non-toxic	Non-toxic	16 µg/mL (≈ 63.3 µM)	Non-toxic	Non-toxic	32 µg/mL (≈ 127 µM)					
CC(C)CC(NO)c1c[nH]c2ccccc12 (stereo not given)	64 µg/mL (≈ 293 µM)	64 µg/mL (≈ 293 µM)	Non-toxic	32 µg/mL (≈ 147 µM)	64 µg/mL (≈ 293 µM)	Non-toxic	64 µg/mL (≈ 293 µM)	32 µg/mL (≈ 147 µM)	64 µg/mL (≈ 293 µM)	Non-toxic	Non-toxic	64 µg/mL (≈ 293 µM)	Non-toxic	Non-toxic	32 µg/mL (≈ 147 µM)					
CC(C)CC(NO)c1c[nH]c2ccc(Br)cc12 (stereo not given)	32 µg/mL (≈ 108 µM)	32 µg/mL (≈ 108 µM)	Non-toxic	16 µg/mL (≈ 53.8 µM)	32 µg/mL (≈ 108 µM)	Non-toxic	32 µg/mL (≈ 108 µM)	16 µg/mL (≈ 53.8 µM)	32 µg/mL (≈ 108 µM)	Non-toxic	Non-toxic	32 µg/mL (≈ 108 µM)	Non-toxic	Non-toxic	16 µg/mL (≈ 53.8 µM)					
CC(C)CC(c1c[nH]c2ccccc12)N(O)Cc1ccccc1 (stereo not given)	32 µg/mL (≈ 104 µM)	32 µg/mL (≈ 104 µM)	Non-toxic	16 µg/mL (≈ 51.9 µM)	32 µg/mL (≈ 104 µM)	Non-toxic	32 µg/mL (≈ 104 µM)	16 µg/mL (≈ 51.9 µM)	32 µg/mL (≈ 104 µM)	Non-toxic	Non-toxic	32 µg/mL (≈ 104 µM)	Non-toxic	Non-toxic	16 µg/mL (≈ 51.9 µM)					
CC(NO)c1c[nH]c2ccc(I)cc12 (stereo not given)	64 µg/mL (≈ 212 µM)	64 µg/mL (≈ 212 µM)	Non-toxic	32 µg/mL (≈ 106 µM)	64 µg/mL (≈ 212 µM)	Non-toxic	64 µg/mL (≈ 212 µM)	32 µg/mL (≈ 106 µM)	64 µg/mL (≈ 212 µM)	Non-toxic	Non-toxic	64 µg/mL (≈ 212 µM)	Non-toxic	Non-toxic	32 µg/mL (≈ 106 µM)					
